In the library only some 3.8% were active in any assay of this set; here they are far more common.
Granule exo inh – blocks lytic granule exocytosis. TALL-104 LAMP-1 surface exposure, flow cytometry; cells stimulated with thapsigargin and PMA. inhibition, % at 10 µM. actives 0.66% (n = 360,000). AID 651702;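 active = inhibition above about 55%, limit read from the data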
T cell modulator – T cell immune modulation candidate. response (vesicle binding), % at 7 µM. 2C CD8+ T cell-vesicle binding, flow cytometry; hits give low values. actives 0.068% (n = 330,000). AID 2052;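 active = response, share of CD8 T cells binding vesicles, and their 90th percentile fluorescence all below set limits, cut at about 80% in these data, passing the limit was not always enough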;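 note: values below 100% mean blocked vesicle binding to the CD8+ T cells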
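System: murine 2C transgenic CD8+ T lymphocytes; also added: QL9-loaded Drosophila micro-vesicles; times: binding 1.5 h at 37 °C; measured by: flow cytometry, PE anti-B7-1 (FL2) versus Alexa647 anti-CD8 (FL8), PFA-fixed; control set: Peptide-free naked vesicles (low) and QL9 vesicles with 0.7% DMSO vehicle (high)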
Beta2AR agonist – agonists of human beta-2 adrenergic receptor inducing internalization | Am2.2-beta2AR cells, FAP receptor internalization, flow cytometry | P07550 | response, % (test concentration not listed) | actives 0.43% (n = 340,000);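 active = response above a set limit, near 3 SD of response in nonfluorescent compounds, cut at about 42% in these data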
Target sequence (P07550 whole entry, looked up): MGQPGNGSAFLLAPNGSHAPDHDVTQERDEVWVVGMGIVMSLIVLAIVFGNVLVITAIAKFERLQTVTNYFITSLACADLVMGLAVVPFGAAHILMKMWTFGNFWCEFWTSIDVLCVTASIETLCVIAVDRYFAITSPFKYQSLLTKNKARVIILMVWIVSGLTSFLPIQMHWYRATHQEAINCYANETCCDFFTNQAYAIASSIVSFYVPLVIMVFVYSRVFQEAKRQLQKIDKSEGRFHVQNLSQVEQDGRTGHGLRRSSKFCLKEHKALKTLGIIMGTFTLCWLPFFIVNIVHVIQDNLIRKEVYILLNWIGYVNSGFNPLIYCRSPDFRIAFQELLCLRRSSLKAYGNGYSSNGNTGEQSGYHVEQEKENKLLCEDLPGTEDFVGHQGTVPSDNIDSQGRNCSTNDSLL
MPTP inh – inhibitors of mitochondrial permeability transition pore; inhibition, % at 10 µM; actives 1.4% (n = 360,000); AID 602449; isolated mouse mitochondria, Ca2+ swelling absorbance, 30 min;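 active = inhibition of 50% or more, scaled per plate between neutral and stimulator controls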
V-ATPase pHluor – alters yeast V-ATPase proton transport; S. cerevisiae, pHLuorin cytosolic pH fluorescence; response, % at 10 µM; actives 0.37% (n = 350,000); in the data active = response mostly above about 7.3%, no sharp cut-off; inactive = mostly below about 5.4%; note: actives read high
rCAG RNA binder – binds r(CAG) RNA repeats; r(CAG) RNA repeat, TO-PRO-1 dye displacement fluorescence; inhibition, % at 3 µM; actives 1.3% (n = 370,000); AID 651821;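 active = inhibition above the plate cutoff, the mean of all test compounds on that plate plus 3 SD, cut at about 35% in these data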;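 note: higher means more dye released from RNA so lower well fluorescence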
Rh123 counter – Rhodamine 123 counter-screen of mitochondrial pore hits; shares compounds with MPTP inh; isolated mitochondria, membrane potential, Rhodamine 123 fluorescence; inhibition, % at 10 µM; actives 78% (n = 5,000); AID 624504; in the data active = inhibition above about 22%
MPTP swell DR – dose response confirmation of mitochondrial permeability transition pore inhibitors | shares compounds with MPTP inh | IC50, µM | isolated mitochondria swelling, absorbance | actives 58% (n = 780) | AID 651561; in the data active = IC50 below about 20 µM
MPTP cs DR – counter-screen for mitochondrial permeability transition pore inhibitors, dose response | actives 49% (n = 780) | isolated mitochondria counterscreen, fluorescence read-out | IC50, µM | shares compounds with MPTP inh | AID 651564; in the data active = IC50 below about 80 µM
Exocytosis CP01 – blocks lytic granule exocytosis | shares compounds with Granule exo inh | TALL-104 cells, LAMP-1 externalization, flow cytometry; stimulated with PMA plus thapsigargin | inhibition, % at 10 µM | actives 11% (n = 1,500) | AID 651954; in the data active = inhibition above about 60%
Of the large screens only hits and unclear results are named; the others gave an inactive call (follow-up assays come after a bar, where shown).

CC(=O)Nc1ccccc1NC(=O)c1cccc2ccccc12	Granule exo inh inconclusive
Fc1ccccc1CNC(=S)Nc1cccc(C(F)(F)F)c1	MPTP inh 74 | Rh123 counter 97
CC(=O)c1cc(-c2ccccc2)n(CC(=O)NCc2ccccc2Cl)c1C	none (no result: Granule exo inh, T cell modulator, Beta2AR agonist, MPTP inh, V-ATPase pHluor)
CN1CCC(Oc2ccccc2Sc2ccccc2)CC1	MPTP inh 92 | Rh123 counter inactive | MPTP swell DR 10 | MPTP cs DR 34
COc1cc2c(cc1OC)C(=O)C(c1ccc3c(c1)OCO3)CC2 (configuration not stated)	none (no result: T cell modulator, Beta2AR agonist)
O=[N+]([O-])c1ccc(N=Nc2ccc(O)cc2O)cc1	MPTP inh 84 | Rh123 counter 80
O=S(=O)(O)c1cc(O)c2c(O)c(N=Nc3cc(Cl)ccc3O)c(S(=O)(=O)O)cc2c1	none (no result: rCAG RNA binder)
O=C(NCCO)C(=O)c1c(-c2ccc(Cl)cc2)cc2ccccn12	none
Fc1ccc(CNC(=S)Nc2cccc(C(F)(F)F)c2)cc1	MPTP inh 100 | Rh123 counter 85
Cc1[nH]nc(-c2ccc(O)cc2O)c1Oc1ccccc1	MPTP inh 56 | Rh123 counter 58
CCc1ccc2oc(C(=O)NCc3ccncc3)c(C)c2c1	MPTP inh 69 | Rh123 counter 22
O=C(Nc1ccc(F)c(F)c1)NC1CCCCC1	MPTP inh 53 | Rh123 counter 89
C#CCNC(=O)C[C@@H]1C(=O)N(Cc2ccc(OC)cc2)/C2=C/CCCCC[C@@]21C(=O)OCC	none (no result: Granule exo inh, T cell modulator, Beta2AR agonist, MPTP inh, V-ATPase pHluor)
CCn1c(COc2ccc(C)cc2)nnc1SCc1cccc(C(F)(F)F)c1	none (no result: Granule exo inh, T cell modulator, Beta2AR agonist, MPTP inh, V-ATPase pHluor)
C/C(=N\Nc1ccc([N+](=O)[O-])cc1)c1ccc(-n2nncc2C)cc1	none
O=c1c(C(c2ccccc2)c2c(O)sc3ccccc3c2=O)c(O)sc2ccccc12	MPTP inh 68 | Rh123 counter 71
COc1ccc(-c2cc(-c3nnc(SCC(=O)Nc4ccccc4-c4ccccc4)n3N)[nH]n2)cc1	none (no result: Granule exo inh, T cell modulator, Beta2AR agonist, MPTP inh, V-ATPase pHluor)
S=C(Nc1ccc(Oc2ccccc2)cc1)N1CCN(c2ccccn2)CC1	MPTP inh 80 | Rh123 counter 79
COC(=O)C1CN(Cc2ccc(OC)cc2)CCS(=O)(=O)N1Cc1cn(CCOC(C)=O)nn1 (configuration not stated)	none (no result: Granule exo inh, T cell modulator, Beta2AR agonist, MPTP inh, V-ATPase pHluor)
O=C(OCc1ccccc1)N(CCCCN(CCCNCc1ccccc1)C(=O)OCc1ccccc1)CCCNCc1ccccc1	Granule exo inh 85, MPTP inh 64 (no result: T cell modulator) | Rh123 counter inactive | Exocytosis CP01 99
O=C(O)c1cccc(Nc2nc(C(F)(F)F)nc3ccccc23)c1	none
COc1ccc(OCC(=O)Nc2ccc(S(=O)(=O)Nc3cc(C)on3)cc2)cc1	none
COc1ccc(C2=CC3=C(Br)C(=O)C(C)(OC(=O)c4ccco4)C(=O)C3=CO2)cc1 (configuration not stated)	none (no result: rCAG RNA binder)
c1ccc(N=Nc2cn[nH]c2-c2ccco2)cc1	none (no result: T cell modulator)
CCC1=NN(C(=O)c2ccc(Br)cc2)C(O)(c2ccccc2)C1 (configuration not stated)	MPTP inh 61 | Rh123 counter 75
Fc1cc(NC(=S)NCc2ccc(CNC(=S)Nc3ccc(Cl)c(F)c3)cc2)ccc1Cl	MPTP inh 92 | Rh123 counter 73
Cc1ccccc1OCCNC(=O)CSc1ccc(C(F)(F)F)cc1[N+](=O)[O-]	MPTP inh 93 | Rh123 counter 73
COc1ccccc1N1CCN(C(=O)c2c(C)noc2C)CC1	none
C[C@@H]1OC(C2CCCCC2)N(C)[C@H]2C[C@H]3c4[nH]c5c(-c6ccccc6)cccc5c4CCN3C(=O)[C@@H]12 (some centres not stated)	none (no result: Granule exo inh, T cell modulator, Beta2AR agonist, MPTP inh, V-ATPase pHluor)
Fc1ccc2[nH]c3c(NCc4ccccc4)ncnc3c2c1	MPTP inh 83.9 | Rh123 counter 75.4
O=C(Nc1ccc2c(c1)OCO2)OC1CCC12CCCCC2 (configuration not stated)	none (no result: Granule exo inh, T cell modulator, Beta2AR agonist, MPTP inh, V-ATPase pHluor)
Fc1ccc(NC(=S)Nc2cccnc2)cc1Cl	MPTP inh 101.0 | Rh123 counter 91.7
COc1ccc(C2/C=C\CN(C(=O)OCc3ccccc3)CC(=O)N2Cc2ccc(F)cc2)cc1 (configuration not stated)	none (no result: T cell modulator)
OC(c1ccc(F)c(F)c1)c1nc(-c2ccncc2)cs1 (configuration not stated)	none (no result: T cell modulator, Beta2AR agonist, V-ATPase pHluor)
C[C@@H]1CCN(C2CC2)S(=O)(=O)c2c(cccc2N2CC[C@H](N(C)C)C2)O1	none (no result: Granule exo inh, T cell modulator, Beta2AR agonist, MPTP inh, V-ATPase pHluor)
Fc1cccc(Cn2ccc3ccc(-c4ccc5ccn(Cc6cccc(F)c6)c5c4)cc32)c1	none (no result: Granule exo inh, T cell modulator, Beta2AR agonist, MPTP inh, V-ATPase pHluor)
Oc1ccc(Cl)cc1-c1cc(-c2cccc(Br)c2)n[nH]1	MPTP inh 89 | Rh123 counter 68
CCc1c(-c2ccccc2)nc2sc3c(c2c1N)CCCC3	MPTP inh 84 | Rh123 counter 70
O=[N+]([O-])/C(=C\Nc1ccccc1Cl)S(=O)(=O)c1ccccc1	none (no result: rCAG RNA binder)
O=C(CSc1nc2ccc(Cl)cc2[nH]1)NCCc1ccc(Cl)cc1	MPTP inh 69 | Rh123 counter 60
FC(F)(F)c1ccc(N2CCN(c3cc(-c4ccccc4)nc4ncnn34)CC2)nc1	MPTP inh 92 | Rh123 counter 48
Cc1c(C(=O)NC2CCN(Cc3ccccc3)C2)oc2c(Cl)cccc12 (configuration not stated)	MPTP inh 63 | Rh123 counter inactive | MPTP swell DR inactive | MPTP cs DR inactive
C=CCN(C)CC/C=C1\c2ccccc2CSc2ccccc21	MPTP inh 74 | Rh123 counter inactive | MPTP swell DR 18 | MPTP cs DR 74
CCCN1CCN(CCCNC(=O)c2ccc3c(=O)n(CCc4ccccc4)c(=O)[nH]c3c2)CC1	MPTP inh 70 | Rh123 counter inactive | MPTP swell DR inactive | MPTP cs DR inactive
Cc1ccc(NC(=O)C2CCN(S(=O)(=O)c3ccc4c(c3)NC(=O)C(C)S4)CC2)cc1Cl (configuration not stated)	MPTP inh 96 | Rh123 counter 97
Cc1ccc(S(=O)(=O)Nc2ccc3nc(C)sc3c2)cc1	MPTP inh 68 (no result: rCAG RNA binder) | Rh123 counter 105
Cc1c(Cl)cccc1NC(=S)NCCC(c1ccccc1)c1ccccc1	MPTP inh 62 | Rh123 counter 87
COC(=O)c1cn(-c2ccc3c(c2)[C@@]2(CC(=O)N(C)C2c2ccccc2)C(=O)N3CC(C)C)nn1 (some centres not stated)	none (no result: Granule exo inh, T cell modulator, Beta2AR agonist, MPTP inh, V-ATPase pHluor)
COC(=O)[C@]12C[C@H](CC(=O)NCc3ccc(C)o3)C(=O)N(Cc3ccc4c(c3)OCO4)C1=C[C@H](COCc1ccccc1)O[C@@H]2C	none (no result: Granule exo inh, T cell modulator, Beta2AR agonist, MPTP inh, V-ATPase pHluor)

Bioassay records as filed in PubChem BioAssay.
